According to ChEMBL document CHEMBL1156197, “Design, synthesis and evaluation of novel 2-thiophen-5-yl-3H-quinazolin-4-one analogues as inhibitors of transcription factors NF-kappaB and AP-1 mediated transcriptional activation: Their possible utilization as anti-inflammatory and anti-cancer agents” (Bioorg Med Chem, 2010):
Activity calls are given as the source filed them. The calls are words filed in the database; no cut-off is given here.

Tests used:
HEK293 [1] = test: Cytotoxicity against TNF-alpha-stimulated HEK293 cells at 10 uM treated 24 hrs before TNFalpha challenge measured after 20 to 24 hrs; assay type: cell-based; conditions: human, hek293, 10 µM
[2] = molecular target: Transcription factor Jun (Homo sapiens) (UniProt P05412); test: Inhibition of AP-1 expressed in HEK293 cells assessed as PMA-stimulated transcriptional activation at 10 uM treated 24 hrs before PMA challenge measured after 20 to 24 hrs by luciferase reporter gene assay; assay type: cell-based
Outline: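 HEK-293 cells stably carrying a minimal-promoter luciferase construct with tandem AP-1 elements (TGACTAA) were plated at 5 × 10⁴ cells/well and held 24 h at 37 °C in 5% CO₂. Compounds in 0.1% DMSO (10 µM–1 nM) were added to replicate wells for 24 h. Cells were then stimulated with PMA for 20–24 h and read with Bright-Glo luminescence. Mean RLU was normalized to the maximal control; IC50 came from a six-point dose response.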

HEK293 [3] = test: Inhibition of NF-kappaB expressed in HEK293 cells assessed as inhibition of TNF-alpha-stimulated transcriptional activation at 10 uM treated 24 hrs before TNFalpha challenge measured after 20 to 24 hrs by luciferase reporter gene assay; assay type: cell-based
Outline: (§1)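 Compounds in 0.1% DMSO (10 µM–1 nM) were added to replicate wells for 24 h. Cells were then stimulated with TNF-α for 20–24 h and read with Bright-Glo luciferase. Mean RLU was normalized to the maximal control; IC50 came from a six-point dose response.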

Rattus norvegicus = test: Antiinflammatory activity against carrageenan-induced paw edema in Sprague-Dawley rat assessed as reduction in paw volume at 50 mg/kg, po dosed 1 hr before carrageenan challenge measured after 3 hrs by plethysmometry; assay type: functional; set-up: scale not given: the % may be the effect or the level left
[4] = Inhibition of NF-kappaB expressed in HEK293 cells assessed as inhibition of TNF-alpha-stimulated transcriptional activation treated 24 hrs before TNFalpha challenge measured after 20 to 24 hrs by luciferase reporter gene assay; assay type: cell-based; outline: as §1
LNCaP = test: Cytotoxicity against human LNCAP cells; assay type: functional, cell-based
PC-3 = test: Cytotoxicity against human PC3 cells; assay type: functional, cell-based
Mus musculus = test: Inhibition of LPS-stimulated NF-kappaB activation in transgenic FVB mouse assessed as decrease in NF-kappaB activity at 50 mg/kg, po QD for 3 days before LPS challenge measured after 3 hrs by bioluminescence based luciferase reporter gene assay relative to control; assay type: functional; set-up: scale not given: the % may be the effect or the level left
TCC-SUP = test: Cytotoxicity against human TCCSUP cells; assay type: functional, cell-based

Transcription factor Jun (Homo sapiens), sequence (P05412 whole entry): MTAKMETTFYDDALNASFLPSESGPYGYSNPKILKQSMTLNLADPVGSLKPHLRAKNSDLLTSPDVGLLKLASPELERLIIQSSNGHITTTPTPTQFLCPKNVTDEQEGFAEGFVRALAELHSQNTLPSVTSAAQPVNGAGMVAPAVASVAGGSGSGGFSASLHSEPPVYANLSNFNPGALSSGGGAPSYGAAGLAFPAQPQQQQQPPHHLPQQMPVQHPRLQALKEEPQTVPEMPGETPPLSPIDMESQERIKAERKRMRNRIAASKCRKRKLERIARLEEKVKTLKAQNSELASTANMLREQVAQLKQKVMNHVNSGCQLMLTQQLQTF

Row | SMILES | Activity (HEK293 [1]) | inhibition [2] [%] | inhibition (HEK293 [3]) [%] | Activity (Rattus norvegicus) [%] | IC50 [4] [µM] | Activity (LNCaP) | Activity (PC-3) | Activity (Mus musculus) [%] | Activity (TCC-SUP)
1 | O=c1c2ccccc2nc(-c2cc(-c3ccc(Cl)cc3)c(N3CCOCC3)s2)n1-c1ccc(Cl)cc1 | Non-toxic | 14 | 0 |  |  |  |  |  | 
2 | Cc1ccccc1-n1c(-c2cc(-c3ccc(S(C)(=O)=O)cc3)c(N3CCOCC3)s2)nc2ccccc2c1=O | Non-toxic | 52 | 51 |  |  |  |  |  | 
3 | Cc1cccc(-n2c(-c3cc(-c4ccc(Cl)cc4)c(N4CCOCC4)s3)nc3ccccc3c2=O)c1 | Non-toxic | 10 | 28 |  |  |  |  |  | 
4 | CC(=O)c1ccc(-n2c(-c3cc(-c4ccc(Cl)cc4)c(N4CCOCC4)s3)nc3ccccc3c2=O)cc1 | Non-toxic | 7 | 0 |  |  |  |  |  | 
5 | CSc1ccc(-c2cc(-c3nc4ccccc4c(=O)n3-c3ccccc3)sc2N2CCOCC2)cc1 | Non-toxic | 0 | 0 |  |  |  |  |  | 
6 | Cc1ccc(-n2c(-c3cc(-c4ccccc4)c(N4CCOCC4)s3)nc3ccccc3c2=O)cc1 | Non-toxic | 17 | 0 |  |  |  |  |  | 
7 | O=c1c2ccccc2nc(-c2cc(-c3ccncc3)c(N3CCOCC3)s2)n1-c1ccc(Cl)cc1 | Non-toxic | 32 | 68 | 52 | 11.4 |  |  |  | 
8 | Cc1cccc(-n2c(-c3cc(-c4ccncc4)c(N4CCOCC4)s3)nc3ccccc3c2=O)c1 | Non-toxic | 35 | 42 |  |  |  |  |  | 
9 | O=c1c2ccccc2nc(-c2cc(-c3ccncc3)c(N3CCOCC3)s2)n1-c1ccccc1 | Non-toxic | 38 | 30 |  |  |  |  |  | 
10 | CC(=O)Nc1ccc(-c2cc(-c3nc4ccccc4c(=O)n3-c3ccccc3)sc2N2CCOCC2)cc1 | Non-toxic | 26 | 7 |  |  |  |  |  | 
11 | CC(=O)c1ccc(-n2c(-c3cc(-c4ccncc4)c(N4CCOCC4)s3)nc3ccccc3c2=O)cc1 | Non-toxic | 84 | 66 | 81 | 10 | Active | Active | 43 | Active
12 | Cc1ccccc1-n1c(-c2cc(-c3ccccc3)c(N3CCOCC3)s2)nc2ccccc2c1=O | Non-toxic | 27 | 23 |  |  |  |  |  | 
13 | CS(=O)(=O)c1ccc(-c2cc(-c3nc4ccccc4c(=O)n3-c3ccccc3)sc2N2CCOCC2)cc1 | Non-toxic | 28 | 9 |  |  |  |  |  | 
14 | O=c1c2ccccc2nc(-c2cc(-c3ccc(Cl)cc3)c(N3CCOCC3)s2)n1-c1ccccc1 | Non-toxic | 0 | 0 |  |  |  |  |  | 
15 | CC(=O)Nc1ccc(-c2cc(-c3nc4ccccc4c(=O)n3-c3cccc(C)c3)sc2N2CCOCC2)cc1 | Non-toxic | 13 | 35 |  |  |  |  |  | 
16 | CC(=O)c1ccc(-n2c(-c3cc(-c4ccc(S(C)(=O)=O)cc4)c(N4CCOCC4)s3)nc3ccccc3c2=O)cc1 | Non-toxic | 31 | 46 |  |  |  |  |  | 
17 | CC(=O)Nc1ccc(-c2cc(-c3nc4ccccc4c(=O)n3-c3ccc(C)cc3)sc2N2CCOCC2)cc1 | Non-toxic | 35 | 4 |  |  |  |  |  | 
18 | Cc1ccc(-n2c(-c3cc(-c4ccc(Cl)cc4)c(N4CCOCC4)s3)nc3ccccc3c2=O)cc1 | Non-toxic | 27 | 15 |  |  |  |  |  | 
